In ChEMBL document CHEMBL1926642, “Relevance of the C-5 position to schweinfurthin induced cytotoxicity” (2011):

Columns and labels:
Assay type in all cases: functional
CAKI-1 = test: Cytotoxicity against human Caki1 cells assessed as cell growth at 10 uM after 48 hrs by sulforhodamine B assay relative to control; conditions: CAKI-1, 48 h, read-out: Activity
How it was run: (§1)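 Compounds went through the NCI 60 cell-line screen, whose current protocol tests first at a single dose.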

RXF 393 = test: Cytotoxicity against human RXF393 cells assessed as cell growth at 10 uM after 48 hrs by sulforhodamine B assay relative to control; conditions: RXF 393, 48 h, read-out: Activity; how it was run: as §1
PC-3 = test: Cytotoxicity against human PC3 cells assessed as cell growth at 10 uM after 48 hrs by sulforhodamine B assay relative to control; conditions: PC-3, 48 h, read-out: Activity; how it was run: as §1
DU-145 = test: Cytotoxicity against human DU145 cells assessed as cell growth at 10 uM after 48 hrs by sulforhodamine B assay relative to control; conditions: DU-145, 48 h, read-out: Activity; how it was run: as §1
MCF7 = test: Cytotoxicity against human MCF7 cells assessed as cell growth at 10 uM after 48 hrs by sulforhodamine B assay relative to control; conditions: MCF7, 48 h, read-out: Activity; how it was run: as §1
[1] = Cytotoxicity against human Hs 578T cells assessed as cell growth at 10 uM after 48 hrs by sulforhodamine B assay relative to control; conditions: read-out: Activity; how it was run: as §1
T47D = test: Cytotoxicity against human T47D cells assessed as cell growth at 10 uM after 48 hrs by sulforhodamine B assay relative to control; conditions: read-out: Activity
MDA-MB-468 = test: Cytotoxicity against human MDA-MB-468 cells assessed as cell growth at 10 uM after 48 hrs by sulforhodamine B assay relative to control; conditions: MDA-MB-468, 48 h, read-out: Activity; how it was run: as §1
CCRF-CEM = test: Cytotoxicity against human CCRF-CEM cells assessed as cell growth at 10 uM after 48 hrs by sulforhodamine B assay relative to control; conditions: read-out: Activity; how it was run: as §1
A549 = test: Cytotoxicity against human A549/ATCC cells assessed as cell growth at 10 uM after 48 hrs by sulforhodamine B assay relative to control; conditions: A549, 48 h, read-out: Activity; how it was run: as §1
EKVX = test: Cytotoxicity against human EKVX cells assessed as cell growth at 10 uM after 48 hrs by sulforhodamine B assay relative to control; conditions: read-out: Activity; how it was run: as §1
HOP-62 = test: Cytotoxicity against human HOP62 cells assessed as cell growth at 10 uM after 48 hrs by sulforhodamine B assay relative to control; conditions: HOP-62, 48 h, read-out: Activity; how it was run: as §1
HOP-92 = test: Cytotoxicity against human HOP92 cells assessed as cell growth at 10 uM after 48 hrs by sulforhodamine B assay relative to control; conditions: HOP-92, 48 h, read-out: Activity; how it was run: as §1
NCI-H226 = test: Cytotoxicity against human NCI-H226 cells assessed as cell growth at 10 uM after 48 hrs by sulforhodamine B assay relative to control; conditions: NCI-H226, 48 h, read-out: Activity; how it was run: as §1
NCI-H23 = test: Cytotoxicity against human NCI-H23 cells assessed as cell growth at 10 uM after 48 hrs by sulforhodamine B assay relative to control; conditions: NCI-H23, 48 h, read-out: Activity; how it was run: as §1
NCI-H322M = test: Cytotoxicity against human NCI-H322M cells assessed as cell growth at 10 uM after 48 hrs by sulforhodamine B assay relative to control; conditions: read-out: Activity; how it was run: as §1
NCI-H460 = test: Cytotoxicity against human NCI-H460 cells assessed as cell growth at 10 uM after 48 hrs by sulforhodamine B assay relative to control; conditions: NCI-H460, 48 h, read-out: Activity; how it was run: as §1
NCI-H522 = test: Cytotoxicity against human NCI-H522 cells assessed as cell growth at 10 uM after 48 hrs by sulforhodamine B assay relative to control; conditions: NCI-H522, 48 h, read-out: Activity; how it was run: as §1
COLO 205 = test: Cytotoxicity against human COLO205 cells assessed as cell growth at 10 uM after 48 hrs by sulforhodamine B assay relative to control; conditions: COLO 205, 48 h, read-out: Activity; how it was run: as §1
HCT-15 = test: Cytotoxicity against human HCT15 cells assessed as cell growth at 10 uM after 48 hrs by sulforhodamine B assay relative to control; conditions: HCT-15, 48 h, read-out: Activity; how it was run: as §1
KM12 = test: Cytotoxicity against human KM12 cells assessed as cell growth at 10 uM after 48 hrs by sulforhodamine B assay relative to control; conditions: KM12, 48 h, read-out: Activity; how it was run: as §1
SW-620 = test: Cytotoxicity against human SW620 cells assessed as cell growth at 10 uM after 48 hrs by sulforhodamine B assay relative to control; conditions: SW-620, 48 h, read-out: Activity
SF-295 = test: Cytotoxicity against human SF295 cells assessed as cell growth at 10 uM after 48 hrs by sulforhodamine B assay relative to control; conditions: SF-295, 48 h, read-out: Activity; how it was run: as §1
SNB-75 = test: Cytotoxicity against human SNB75 cells assessed as cell growth at 10 uM after 48 hrs by sulforhodamine B assay relative to control; conditions: SNB-75, 48 h, read-out: Activity
M14 = test: Cytotoxicity against human M14 cells assessed as cell growth at 10 uM after 48 hrs by sulforhodamine B assay relative to control; conditions: M14, 48 h, read-out: Activity; how it was run: as §1
SK-MEL-2 = test: Cytotoxicity against human SK-MEL-2 cells assessed as cell growth at 10 uM after 48 hrs by sulforhodamine B assay relative to control; conditions: SK-MEL-2, 48 h, read-out: Activity; how it was run: as §1
SK-MEL-5 = test: Cytotoxicity against human SK-MEL-5 cells assessed as cell growth at 10 uM after 48 hrs by sulforhodamine B assay relative to control; conditions: SK-MEL-5, 48 h, read-out: Activity; how it was run: as §1
UACC-62 = test: Cytotoxicity against human UACC62 cells assessed as cell growth at 10 uM after 48 hrs by sulforhodamine B assay relative to control; conditions: UACC-62, 48 h, read-out: Activity
IGROV-1 = test: Cytotoxicity against human IGROV1 cells assessed as cell growth at 10 uM after 48 hrs by sulforhodamine B assay relative to control; conditions: IGROV-1, 48 h, read-out: Activity; how it was run: as §1
OVCAR-4 = test: Cytotoxicity against human OVCAR4 cells assessed as cell growth at 10 uM after 48 hrs by sulforhodamine B assay relative to control; conditions: OVCAR-4, 48 h, read-out: Activity; how it was run: as §1
OVCAR-5 = test: Cytotoxicity against human OVCAR5 cells assessed as cell growth at 10 uM after 48 hrs by sulforhodamine B assay relative to control; conditions: OVCAR-5, 48 h, read-out: Activity; how it was run: as §1
OVCAR-8 = test: Cytotoxicity against human OVCAR8 cells assessed as cell growth at 10 uM after 48 hrs by sulforhodamine B assay relative to control; conditions: OVCAR-8, 48 h, read-out: Activity; how it was run: as §1
NCI/ADR-RES = test: Cytotoxicity against human NCI/ADR-RES cells assessed as cell growth at 10 uM after 48 hrs by sulforhodamine B assay relative to control; conditions: read-out: Activity; how it was run: as §1
786-0 = test: Cytotoxicity against human 786-0 cells assessed as cell growth at 10 uM after 48 hrs by sulforhodamine B assay relative to control; conditions: 786-0, 48 h, read-out: Activity; how it was run: as §1

Compound: COc1cc(/C=C/c2cc(Br)c3c(c2)C[C@@H]2C(C)(C)[C@H](O)CC[C@@]2(C)O3)cc(O)c1C/C=C(\C)CCC=C(C)C
- growth at 10 µM (CAKI-1): 107%
- growth at 10 µM (RXF 393): 80.7%
- growth at 10 µM (PC-3): 87.6%
- growth at 10 µM (DU-145): 91.3%
- growth at 10 µM (MCF7): 102%
- growth at 10 µM [1]: 64.3%
- growth at 10 µM (T47D): 109%
- growth at 10 µM (MDA-MB-468): 110%
- growth at 10 µM (CCRF-CEM): 85.3%
- growth at 10 µM (A549): 94.7%
- growth at 10 µM (EKVX): 107%
- growth at 10 µM (HOP-62): 113%
- growth at 10 µM (HOP-92): 127%
- growth at 10 µM (NCI-H226): 117%
- growth at 10 µM (NCI-H23): 103%
- growth at 10 µM (NCI-H322M): 102%
- growth at 10 µM (NCI-H460): 108%
- growth at 10 µM (NCI-H522): 81.5%
- growth at 10 µM (COLO 205): 126%
- growth at 10 µM (HCT-15): 96.1%
- growth at 10 µM (KM12): 97.3%
- growth at 10 µM (SW-620): 119%
- growth at 10 µM (SF-295): 109%
- growth at 10 µM (SNB-75): 91.2%
- growth at 10 µM (M14): 107%
- growth at 10 µM (SK-MEL-2): 112%
- growth at 10 µM (SK-MEL-5): 99.3%
- growth at 10 µM (UACC-62): 104%
- growth at 10 µM (IGROV-1): 63.1%
- growth at 10 µM (OVCAR-4): 110%
- growth at 10 µM (OVCAR-5): 105%
- growth at 10 µM (OVCAR-8): 108%
- growth at 10 µM (NCI/ADR-RES): 105%
- growth at 10 µM (786-0): 96%

Compound: COCc1cc(/C=C/c2cc(O)c(C/C=C(\C)CCC=C(C)C)c(OC)c2)cc2c1O[C@]1(C)CC[C@@H](O)C(C)(C)[C@H]1C2
- growth at 10 µM (CAKI-1): 118%
- growth at 10 µM (RXF 393): 88%
- growth at 10 µM (PC-3): 79%
- growth at 10 µM (DU-145): 105%
- growth at 10 µM (MCF7): 103%
- growth at 10 µM [1]: 82.8%
- growth at 10 µM (T47D): 106%
- growth at 10 µM (MDA-MB-468): 116%
- growth at 10 µM (CCRF-CEM): 81.9%
- growth at 10 µM (A549): 104%
- growth at 10 µM (EKVX): 118%
- growth at 10 µM (HOP-62): 127%
- growth at 10 µM (HOP-92): 108%
- growth at 10 µM (NCI-H226): 120%
- growth at 10 µM (NCI-H23): 100%
- growth at 10 µM (NCI-H322M): 167%
- growth at 10 µM (NCI-H460): 105%
- growth at 10 µM (NCI-H522): 72.2%
- growth at 10 µM (COLO 205): 130%
- growth at 10 µM (HCT-15): 84.2%
- growth at 10 µM (KM12): 123%
- growth at 10 µM (SW-620): 129%
- growth at 10 µM (SF-295): 133%
- growth at 10 µM (SNB-75): 84.2%
- growth at 10 µM (M14): 117%
- growth at 10 µM (SK-MEL-2): 109%
- growth at 10 µM (SK-MEL-5): 108%
- growth at 10 µM (UACC-62): 90.7%
- growth at 10 µM (IGROV-1): 65.3%
- growth at 10 µM (OVCAR-4): 108%
- growth at 10 µM (OVCAR-5): 114%
- growth at 10 µM (OVCAR-8): 103%
- growth at 10 µM (NCI/ADR-RES): 100%
- growth at 10 µM (786-0): 69.8%
